Data as given in ChEMBL document CHEMBL4680218, “Design and synthesis of tripeptidyl furylketones as selective inhibitors against the β5 subunit of human 20S proteasome” (Eur J Med Chem, 2020).
Activity calls are given as the source filed them.

Tests used:
[1] = system: A549; experiment: Cytotoxicity against human A549 cells assessed as reduction in cell viability after 72 hrs by Cell Titer-Glo assay; type: functional, cell-based; settings: A549, 72 h
Summary of the method: (§1)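 Cells were cultured in their respective media with 10% FBS, seeded from log phase at 1000 cells/well, and given compound after 18–24 h. After 72 h, an equal volume of CellTiter-Glo reagent was added and luminescence was read at 37 °C. IC50 came from dose-response curve fits; values are mean ± SD of three independent experiments, each in biological triplicate.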

[2] = Toxicity in BALB/c athymic nude mouse xenografted with human HCT-116 cells assessed as reduction in body weight at 10 mg/kg, iv administered twice a week for 28 days; type: organism-based; settings: in vivo, 672 h, time 28 day
Summary of the method: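 Male nude mice had 1 × 10^7 HCT-116 cells in serum-free RPMI 1640 implanted subcutaneously in the right flank. At ~300 mm³ (about day 10) they were randomized, n=3/group. Dosing was by tail vein twice weekly (D1/D4) for four weeks: 10 mg/kg in 8% ethanol/2% Tween 80/90% water, or 5 mg/kg in 10% sulfobutylether-β-cyclodextrin, 10 mmol/L citrate pH 3.5. Caliper volume (length × width²)/2 and body weight were measured twice weekly.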

[3] = target: T1, Proteasome Macropain subunit MB1 (Homo sapiens) (UniProt P28074); experiment: Reversible inhibition of human 20S proteasome beta5 subunit assessed as residual enzyme activity using Suc-LLVY-Glo as substrate preincubated for 2 hrs followed by compound washout and further incubated for 4 hrs followed by substrate addition and measured after 10 mins by bioluminescent assay relative to control
T1 sequence (whole entry): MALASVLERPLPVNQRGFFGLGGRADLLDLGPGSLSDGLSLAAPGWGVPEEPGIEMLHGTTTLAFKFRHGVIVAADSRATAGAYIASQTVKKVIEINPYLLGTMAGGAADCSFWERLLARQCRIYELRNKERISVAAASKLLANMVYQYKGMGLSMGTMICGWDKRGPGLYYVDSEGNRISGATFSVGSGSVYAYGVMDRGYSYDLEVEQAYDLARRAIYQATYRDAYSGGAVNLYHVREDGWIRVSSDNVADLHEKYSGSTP
Summary of the method: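 Human 20S proteasome (8 μg/mL) was pre-incubated with inhibitor for 2 h at 25 °C. Samples were then washed five times in assay buffer on 100 kDa cut-off centrifugal filters (14,000 g, 5 min each) and recovered. After a further 4 h at 25 °C, Suc-LLVY-Glo was added and luminescence was read after 10 min. Unwashed samples held an extra 4 h served as the standard.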

[4] = target: T2, Proteasome Macropain subunit MB1 (Homo sapiens, UniProt P28074); experiment: Inhibition of chymotrypsin-like activity of human 20S proteasome beta5 subunit using Suc-LLVY-Glo as substrate incubated for 2 hrs followed by substrate addition and measured for 10 mins by bioluminescent assay
T2 sequence (P28074 whole entry): T1 sequence (whole entry)
Summary of the method: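 Human constitutive 20S proteasome (1 μg/mL) was combined with compound serially diluted in 10 mM HEPES pH 7.6, with final DMSO 1% (v/v). After 2 h at 25 °C, Suc-LLVY-Glo (CT-L), Z-LRR-Glo (T-L) or Z-nLPnLD-Glo (C-L) reagent was added. Luminescence was read over 10 min, and IC50 was taken from inhibition rates.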

[5] = target: T1, Proteasome Macropain subunit MB1 (Homo sapiens); experiment: Binding affinity to immobilized human 20S proteasome beta 5 subunit assessed as association rate constant by SPR analysis
Summary of the method: (§2)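 Purified human constitutive 20S proteasome was immobilised on a CM5 chip. Analyte was a 2-fold series from 25 to 1.56 µM in running buffer (10 mM phosphate, 2.7 mM KCl, 137 mM NaCl, 0.05% P20, 5% DMSO, pH 7.4). Flow was 30 µL/min, with 60 s association and 60 s dissociation. Responses were normalised by molecular weight, and kon/koff came from a 1:1 binding fit.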

[6] = system: HCT-116; experiment: Cell cycle arrest in human HCT-116 cells assessed as accumulation at S phase at 1 uM after 24 hrs by propidium iodide staining based flow cytometric analysis (reference value: 50%); type: functional
[7] = system: BGC-823; experiment: Cytotoxicity against human BGC-823 cells assessed as reduction in cell viability after 72 hrs by Cell Titer-Glo assay; type: functional, cell-based; settings: BGC-823, 72 h; summary of the method: as §1
[8] = Cmax in Sprague-Dawley rat at 5 mg/kg, iv measured up to 48 hrs by LC-MS/MS analysis; type: ADME, organism-based; parameters: route intravenous, dose 5 mg/kg, time <=48; settings: in vivo
Summary of the method: (§3)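 Male Sprague-Dawley rats, three per group, fasted 12 h, then given a single intravenous dose of 5 mg/kg in 8% ethanol, 2% Tween 80 and 90% sterile water. Blood was drawn from the venous plexus at the inner canthus into heparin tubes at 5, 15 and 30 min and at 1, 2, 4, 8, 24, 32 and 48 h. Plasma was quantified by LC-MS/MS against an internal standard.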

[9] = system: HCT-116; experiment: Cytotoxicity against human HCT-116 cells assessed as reduction in cell viability after 72 hrs by Cell Titer-Glo assay; type: functional, cell-based; settings: HCT-116, 72 h; summary of the method: as §1
[10] = target: T1, Proteasome Macropain subunit MB1 (Homo sapiens); experiment: Covalent binding affinity to human 20S proteasome beta5 subunit assessed as methyl hemi-ketal formation using H2O-CH3CN as mobile phase by HPLC analysis
[11] = system: HCT-116; experiment: Cell cycle arrest in human HCT-116 cells assessed as accumulation at G2/M phase at 1 uM after 24 hrs by propidium iodide staining based flow cytometric analysis (reference value: 21%); type: functional
[12] = Clearance in Sprague-Dawley rat at 5 mg/kg, iv measured up to 48 hrs by LC-MS/MS analysis; type: ADME, organism-based; settings: in vivo; summary of the method: as §3
[13] = system: A-375; experiment: Cytotoxicity against human A-375 cells assessed as reduction in cell viability after 72 hrs by Cell Titer-Glo assay; type: functional, cell-based; settings: A-375, 72 h; summary of the method: as §1
[14] = target: T1, Proteasome Macropain subunit MB1 (Homo sapiens); experiment: Covalent binding affinity to human 20S proteasome beta5 subunit assessed as hemi-ketal formation using H2O-MeOH as mobile phase by HPLC analysis
[15] = target: T1, Proteasome Macropain subunit MB1 (Homo sapiens); experiment: Inhibition of chymotrypsin-like activity of human 20S proteasome beta5 subunit at 50 uM using Suc-LLVY-Glo as substrate incubated for 2 hrs followed by substrate addition and measured for 10 mins by bioluminescent assay relative to control; settings: time 130.0 min
Summary of the method: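 Human constitutive 20S proteasome (1 µg/mL) was incubated with compound for 2 h at 25 °C in 10 mM HEPES pH 7.6 with 1% DMSO final. Suc-LLVY-Glo substrate was then added, and luminescence was read over 10 min. Inhibition rate was calculated against the uninhibited signal.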

[16] = system: HeLa; experiment: Cytotoxicity against human HeLa cells assessed as reduction in cell viability after 72 hrs by Cell Titer-Glo assay; type: functional, cell-based; summary of the method: as §1
[17] = Cytotoxicity against human PC3M1E8 cells assessed as reduction in cell viability after 72 hrs by Cell Titer-Glo assay; type: functional, cell-based; settings: PC3M1E8, 72 h; summary of the method: as §1
[18] = Half life in Sprague-Dawley rat at 5 mg/kg, iv measured up to 48 hrs by LC-MS/MS analysis; type: ADME, organism-based; settings: in vivo; summary of the method: as §3
[19] = target: T2, Proteasome Macropain subunit MB1; experiment: Binding affinity to immobilized human 20S proteasome beta 5 subunit by SPR analysis
Summary of the method: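 SPR used purified human 20S proteasome coupled to a CM5 chip. Analytes were 2-fold series from 25 to 1.56 μM in PBS-P running buffer (pH 7.4, 0.05% P20) with 5% DMSO, flowed at 30 μL/min with 60 s association and 60 s dissociation. Data were normalized by molecular weight and fitted to a 1:1 Langmuir model; KD is from the rate constants.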

[20] = system: HEK293; experiment: Cytotoxicity against human HEK293 cells assessed as reduction in cell viability after 72 hrs by Cell Titer-Glo assay; type: cell-based; settings: HEK293, 72 h; summary of the method: as §1
[21] = Volume of distribution at steady state in Sprague-Dawley rat at 5 mg/kg, iv measured up to 48 hrs by LC-MS/MS analysis; type: ADME, organism-based; settings: in vivo, read-out: Vdss; summary of the method: as §3
[22] = target: T1, Proteasome Macropain subunit MB1 (Homo sapiens); experiment: Binding affinity to immobilized human 20S proteasome beta 5 subunit assessed as dissociation rate constant by SPR analysis; summary of the method: as §2
[23] = MRT in Sprague-Dawley rat at 5 mg/kg, iv measured up to 48 hrs by LC-MS/MS analysis; type: ADME, organism-based; settings: in vivo; summary of the method: as §3
[24] = system: HT-29; experiment: Cytotoxicity against human HT-29 cells assessed as reduction in cell viability after 72 hrs by Cell Titer-Glo assay; type: functional, cell-based; settings: HT-29, 72 h; summary of the method: as §1
[25] = system: HCT-116; experiment: Cell cycle arrest in human HCT-116 cells assessed as accumulation at G1 phase at 1 uM after 24 hrs by propidium iodide staining based flow cytometric analysis (reference value: 29%); type: functional
[26] = AUC(0 to t) in Sprague-Dawley rat at 5 mg/kg, iv measured up to 48 hrs by LC-MS/MS analysis; type: ADME, organism-based; parameters: route intravenous, dose 5 mg/kg, time <=48; settings: in vivo; summary of the method: as §3
[27] = target: T1, Proteasome Macropain subunit MB1 (Homo sapiens); experiment: Covalent binding affinity to human 20S proteasome beta5 subunit assessed as compound-tryptic digest TTTLAFKFR peptide adduct formation at 10 uM incubated for 2 hrs measured after overnight incubation with trypsin by LC-MS/MS analysis
Summary of the method: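 Purified human 20S proteasome (4 nM) was incubated with 10 μM inhibitor for 2 h at room temperature, then quenched and denatured with acetonitrile. Trypsin (1:50) digestion ran overnight at 37 °C, followed by C18 desalting. Nano-LC-MS/MS used a 0.1% formic acid water/acetonitrile gradient. Adducts were searched against UniProt at ±10 ppm precursor and ±0.02 Da fragment tolerance, allowing 2 missed cleavages.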

Activity [3]: < 30%
IC50 [4]: 180 nM
Ka [5]: 4210 M⁻¹ s⁻¹
Cmax [8]: 2010 ng/mL
Activity [10]: inactive
clearance [12]: 33.3 mL/min/kg
Activity [14]: 27%
inhibition [15]: > 50%
half-life [18]: 13.8 min
Kd [19]: 4800 nM
Vd [21]: 0.66 L/kg
Kdiss [22]: 0.0192 s⁻¹
MRT [23]: 20.2 min
AUC(0-t) at 48 h [26]: 680 ng·h/mL
Activity [27]: inactive
SMILES: COC[C@H](NC(=O)[C@H](CC(=O)NCC(C)(C)C)NS(=O)(=O)c1ccc(C)cc1)C(=O)N[C@@H](CC(C)C)C(=O)c1ccco1
IC50 [1]: 1300 nM
Activity [2]: Non-Toxic
Activity [6]: 14%
IC50 [7]: 770 nM
IC50 [9]: 280 nM
Activity [11]: 77%
IC50 [13]: 880 nM
IC50 [16]: 670 nM
IC50 [17]: 570 nM
IC50 [20]: > 50000 nM
IC50 [24]: 730 nM
Activity [25]: 9%
